Data from paper PMC7807167 (Methods (San Diego, Calif.), 2021).
Where two headings read alike, the source gives them in different places.

Columns and labels:
SARS-CoV-2/MT020880 [1] = format: cell-based; settings: for IC50_Viral Entry blocking assay: ‘Very wide’ = some activity at high concentrations too staggering to plot
SARS-CoV-2/MT020880 [2] = format: cell-based; settings: for IC-50_Viral Spread assay: ‘Very wide’ = some activity at high concentrations too staggering to plot
SARS-CoV-2 = format: cell-based; settings: for inhibitory activity against SARS-CoV-2: concentration range tested; for anti-SARS-CoV-2 activity at 25 µM: Fig 6, Fig 7
ATCC Vero E6 cells = settings: for Cytotoxicity: Vero E6, tested range up to 50 μM
3CLpro [3] = target: T1, 3CLpro (Severe acute respiratory syndrome coronavirus 2, UniProt P0DTD1); experiment: Preliminary compound screening for 3CLpro inhibitors; format: biochemical, SARS-CoV-2; settings: four concentrations, 1–50 µM, 3CLpro 0.4 µM, TVLQ-AMC 40 µM
Outline: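 Duplicate wells, 25 °C. Test compound (1–50 µM) or DMSO (0 µM) preincubated about 5 min with 3CLpro (0.4 µM) in Tris-HCl pH 7.3, 1 mM EDTA. Started with TVLQ-AMC (40 µM), shaken 5 s, emission 440 nm (excitation 364 nm) read 1 min–3 h. Controls: 6–8 DMSO wells, 2 no-enzyme wells. Two replicate screens; emission normalized to 0 µM at 3 h.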

3CLpro [4] = target: T1, 3CLpro; experiment: 3CLpro enzyme inhibition assay; format: biochemical, SARS-CoV-2
Outline: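 Inhibitor (0–1000 µM) preincubated about 5 min with 3CLpro (0.4 µM) in Tris-HCl pH 7.3, 1 mM EDTA, triplicate, 25 °C. Started with TVLQ-AMC (40 µM) at fixed concentration, shaken 5 s. Fluorescence (excitation 364 nm) read continuously over time.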

Compound | IC50_Viral Entry blocking assay (SARS-CoV-2/MT020880 [1]) | IC-50_Viral Spread assay (SARS-CoV-2/MT020880 [2]) | inhibitory activity against SARS-CoV-2 (SARS-CoV-2) | Cytotoxicity (ATCC Vero E6 cells) | activity in 3CLpro screening (rate of substrate cleavage) (3CLpro [3]) | IC50 (3CLpro [4]) | anti-SARS-CoV-2 activity at 25 µM (SARS-CoV-2) | Percent inhibition at 50 µM (SARS-CoV-2/MT020880 [1]; viral entry assay, 50 µM) | Percent inhibition at 50 µM (SARS-CoV-2/MT020880 [2]) | concentration with high cytotoxicity (ATCC Vero E6 cells; ATCC E6 Vero cells, number of nuclei counted)
OC[C@H]1O[C@@H](O[C@@H]2[C@@H](CO)OC(O)(CO)[C@H]2O)[C@H](O)[C@@H](O)[C@H]1O (mixture of isomers) [Lactulose] | nil | nil | no observed inhibitory activity | Nontoxic within tested conc. range | – | – | – | – | – | –
NCC[C@H](O)C(=O)N[C@@H]1C[C@H](N)[C@@H](O[C@H]2O[C@H](CN)[C@@H](O)[C@H](O)[C@H]2O)[C@H](O)[C@H]1O[C@H]1O[C@H](CO)[C@@H](O)[C@H](N)[C@H]1O [Amikacin hydrate] | (Very wide) | (Very wide) | – | Nontoxic within tested conc. range | – | – | – | – | – | –
[H]/N=C(/N)SCCCn1cc(C2=C(c3cn(C)c4ccccc34)C(=O)NC2=O)c2ccccc21 [Bisindolylmaleimide IX] | – | – | – | Nontoxic within tested conc. range | significant activity | 114 ± 5.2 µM | – | – | – | –
O=C(CCCN1CCC(O)(c2ccc(Cl)cc2)CC1)c1ccc(F)cc1 [Haloperidol] | – | – | – | Non-toxic within tested conc. range | very mild activity | – | 9.8% | – | – | –
COCC(=O)Nc1c(I)c(C(=O)NCC(O)CO)c(I)c(C(=O)N(C)CC(O)CO)c1I (stereo not shown) [Iopromide] | nil | nil | no observed inhibitory activity | Nontoxic within tested conc. range | – | – | – | – | – | –
NC[C@@H]1O[C@H](O[C@H]2[C@@H](O)[C@H](O[C@@H]3[C@@H](O)[C@H](N)C[C@H](N)[C@H]3O[C@H]3O[C@H](CO)[C@@H](O)[C@H](O)[C@H]3N)O[C@@H]2CO)[C@H](N)[C@@H](O)[C@@H]1O [Paromomycin] | – | (Very wide) | – | Nontoxic within tested conc. range | – | – | 2.3% | – | – | –
C[C@@H]1O[C@@H](OC[C@H]2O[C@@H](Oc3c(-c4ccc(OCCO)c(OCCO)c4)oc4cc(OCCO)cc(O)c4c3=O)[C@H](O)[C@@H](O)[C@@H]2O)[C@H](O)[C@H](O)[C@H]1O [Troxerutin] | (Very wide) | (Very wide) | – | Nontoxic within tested conc. range | – | – | 2.8% | – | – | –
Ivermectin | – | – | – | Toxic above 50 µM | – | – | – | 99% | 46% | > 16.67 µM
